Data: ChEMBL document CHEMBL3603771, “Synthesis, biological evaluation and docking study of maleimide derivatives bearing benzenesulfonamide as selective COX-2 inhibitors and anti-inflammatory agents” (Bioorg Med Chem, 2015)

Key:
Rattus norvegicus [1] = test: Antiinflammatory activity in Wistar albino rat assessed as inhibition of carrageenan-induced hind paw edema at 20 mg/kg, po after 3 hrs by plethysmometer; type: functional
Procedure, shortened: (§1)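 Adult male Wistar albino rats, 150-200 g, fasted 24 h, six per group. Compounds at 20 mg/kg suspended in 1% CMC in water (10 mL/kg) given orally; vehicle-only controls. Carrageenan in normal saline injected into the plantar surface of the right hind paw 30 min after dosing.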

[2] = Selectivity index, ratio of inhibition of human recombinant COX2 to inhibition of ovine COX1
Procedure, shortened: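 Ovine COX-1 or human recombinant COX-2 in 0.1 M Tris-HCl pH 8 with heme, preincubated with compound (DMSO stock) 5 min at 25°C. TMPD and arachidonic acid then added, 2 min at 25°C. Peroxidase activity read as oxidized TMPD at 590 nm. Compounds tested at 1 μM; % inhibition is the mean of two determinations. Selectivity index taken as COX-2/COX-1.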

[3] = biological target: T1, Prostaglandin G/H synthase 1 (Ovis aries) (UniProt P05979); test: Inhibition of ovine COX1 using arachidonic acid as substrate at 1 uM preincubated for 5 mins measured after 2 mins by colorimetric analysis
T1 sequence (whole entry): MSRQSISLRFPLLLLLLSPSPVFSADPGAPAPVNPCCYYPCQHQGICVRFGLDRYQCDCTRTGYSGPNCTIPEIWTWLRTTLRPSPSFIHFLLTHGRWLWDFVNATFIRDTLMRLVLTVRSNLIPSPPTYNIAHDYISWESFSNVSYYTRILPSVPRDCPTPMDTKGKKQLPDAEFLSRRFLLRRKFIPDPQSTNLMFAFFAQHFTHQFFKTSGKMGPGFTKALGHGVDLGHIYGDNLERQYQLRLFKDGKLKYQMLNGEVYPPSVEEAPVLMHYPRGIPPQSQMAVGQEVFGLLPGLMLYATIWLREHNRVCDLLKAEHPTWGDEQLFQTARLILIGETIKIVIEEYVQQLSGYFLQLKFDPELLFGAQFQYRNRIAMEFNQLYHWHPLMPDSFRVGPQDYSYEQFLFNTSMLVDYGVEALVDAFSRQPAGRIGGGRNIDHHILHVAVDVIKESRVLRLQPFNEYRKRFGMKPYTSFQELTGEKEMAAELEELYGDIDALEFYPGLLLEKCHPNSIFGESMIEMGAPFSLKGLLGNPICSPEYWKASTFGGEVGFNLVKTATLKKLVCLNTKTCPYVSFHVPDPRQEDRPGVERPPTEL
Procedure, shortened: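 Ovine COX-1 or human recombinant COX-2 in 0.1 M Tris-HCl pH 8 with heme, preincubated with compound (DMSO stock) 5 min at 25°C. TMPD and arachidonic acid then added, 2 min at 25°C. Peroxidase activity read as oxidized TMPD at 590 nm. Selectivity index taken as COX-2/COX-1.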

Rattus norvegicus [4] = test: Antiinflammatory activity in Wistar albino rat assessed as inhibition of carrageenan-induced hind paw edema at 20 mg/kg, po after 5 hrs by plethysmometer; type: functional; procedure, shortened: as §1
Rattus norvegicus [5] = test: Antiinflammatory activity in Wistar albino rat assessed as inhibition of carrageenan-induced hind paw edema at 20 mg/kg, po after 1 hr by plethysmometer; type: functional; procedure, shortened: as §1
[6] = biological target: T2, Prostaglandin G/H synthase 2 (Homo sapiens) (UniProt P35354); conditions: at 1 µM;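 further: recombinant enzyme with arachidonic acid substrate, compound preincubated 5 min, colorimetric read-out taken 2 min after reaction start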
T2 sequence (whole entry): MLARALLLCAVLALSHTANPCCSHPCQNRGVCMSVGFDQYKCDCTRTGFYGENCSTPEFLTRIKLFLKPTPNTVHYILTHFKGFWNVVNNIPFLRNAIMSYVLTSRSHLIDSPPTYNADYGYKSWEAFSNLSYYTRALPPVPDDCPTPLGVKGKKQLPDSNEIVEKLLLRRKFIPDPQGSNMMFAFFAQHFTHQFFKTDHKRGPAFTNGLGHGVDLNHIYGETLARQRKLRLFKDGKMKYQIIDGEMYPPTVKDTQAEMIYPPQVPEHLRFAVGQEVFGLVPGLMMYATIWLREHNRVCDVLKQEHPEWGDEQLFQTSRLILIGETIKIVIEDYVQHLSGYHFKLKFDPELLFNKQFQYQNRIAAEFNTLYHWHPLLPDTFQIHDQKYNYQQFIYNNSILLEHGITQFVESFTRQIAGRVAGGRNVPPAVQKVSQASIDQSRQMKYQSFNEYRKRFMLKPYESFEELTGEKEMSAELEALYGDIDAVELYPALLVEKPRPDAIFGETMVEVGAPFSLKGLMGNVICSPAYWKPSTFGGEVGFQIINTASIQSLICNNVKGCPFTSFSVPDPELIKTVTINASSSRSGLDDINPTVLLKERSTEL

Rattus norvegicus [7] = test: Toxicity in Wistar albino rat assessed as ulcer index at 20 mg/kg, po qd for 3 days measured after 6 hrs of last dose; type: organism-based; conditions: in vivo
Procedure, shortened: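 Male albino rats, 150-200 g, fasted 12 h with water ad libitum. Dosed orally at 20 mg/kg/day once daily for 3 days; controls received 7% gum acacia vehicle. Killed by ether overdose 6 h after the last dose. Stomachs opened along the greater curvature and scored for ulcers. Ulcer index by the Robert method from % incidence/10, mean ulcer number per stomach and severity score.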

| Structure (SMILES) | inhibition in vivo at 20 mg/kg (Rattus norvegicus [1]) | Selectivity Index [2] | inhibition [3] | inhibition in vivo at 20 mg/kg (Rattus norvegicus [4]) | inhibition in vivo at 20 mg/kg (Rattus norvegicus [5]) | inhibition [6] | UI (Rattus norvegicus [7]) |
| --- | --- | --- | --- | --- | --- | --- | --- |
| NS(=O)(=O)c1ccc(N2C(=O)C(Cl)=C(Nc3ccccc3)C2=O)cc1 | 56.8% | 44.5 | 0.89% | 62.1% | 35.4% | 39.6% |  |
| NS(=O)(=O)c1ccc(N2C(=O)C(Cl)=C(N3CCCCC3)C2=O)cc1 |  | 14.7 | 0.44% |  |  | 6.45% |  |
| NS(=O)(=O)c1ccc(N2C(=O)C(Cl)=C(Nc3ccc([N+](=O)[O-])cc3)C2=O)cc1 |  | 19.1 | 0.89% |  |  | 17.1% |  |
| COc1ccccc1NC1=C(Cl)C(=O)N(c2ccc(S(N)(=O)=O)cc2)C1=O |  | 2.19 | 7.14% |  |  | 15.7% |  |
| NS(=O)(=O)c1ccc(N2C(=O)C(Cl)=C(Nc3ccc(Cl)cc3)C2=O)cc1 |  | 2.6 | 9.37% |  |  | 24.4% |  |
| NS(=O)(=O)c1ccc(N2C(=O)C(Cl)=C(Nc3ccc(F)cc3)C2=O)cc1 |  | 20.8 | 1.33% |  |  | 27.6% |  |
| NS(=O)(=O)c1ccc(N2C(=O)C(Cl)=C(Nc3cccc(Cl)c3Cl)C2=O)cc1 |  | 6.78 | 4.01% |  |  | 27.2% |  |
| NS(=O)(=O)c1ccc(N2C(=O)C(Cl)=C(Cl)C2=O)cc1 |  | 0.611 | 12.1% |  |  | 7.37% |  |
| NS(=O)(=O)c1ccc(N2C(=O)C(Cl)=C(Nc3cccc(Cl)c3)C2=O)cc1 | 70.4% | 47.6 | 0.89% | 72.1% | 69.1% | 42.4% |  |
| Cc1cc(C)cc(NC2=C(Cl)C(=O)N(c3ccc(S(N)(=O)=O)cc3)C2=O)c1 |  | 15.7 | 0.44% |  |  | 6.91% |  |
| COc1ccc(NC2=C(Cl)C(=O)N(c3ccc(S(N)(=O)=O)cc3)C2=O)cc1 |  | 11.9 | 0.89% |  |  | 10.6% |  |
| Cc1ccccc1NC1=C(Cl)C(=O)N(c2ccc(S(N)(=O)=O)cc2)C1=O |  | 1.62 | 6.25% |  |  | 10.1% |  |
| NS(=O)(=O)c1ccc(N2C(=O)C(Cl)=C(Nc3ccccc3F)C2=O)cc1 | 71% | 44.5 | 0.89% | 74.9% | 69.2% | 39.6% |  |
| NS(=O)(=O)c1ccc(N2C(=O)C(Cl)=C(Nc3ccc(C(F)(F)F)cc3)C2=O)cc1 |  | 6.78 | 4.01% |  |  | 27.2% |  |
| Cc1ccc(-c2cc(C(F)(F)F)nn2-c2ccc(S(N)(=O)=O)cc2)cc1 [CELECOXIB] | 100% |  |  | 100% | 92.2% |  | 11.9 |
| Cc1ccc(NC2=C(Cl)C(=O)N(c3ccc(S(N)(=O)=O)cc3)C2=O)c(C)c1 |  | 2.57 | 5.35% |  |  | 13.8% |  |
| COc1cccc(NC2=C(Cl)C(=O)N(c3ccc(S(N)(=O)=O)cc3)C2=O)c1 | 71.5% | 49.7 | 0.89% | 77.3% | 73% | 44.2% |  |
| NS(=O)(=O)c1ccc(N2C(=O)C(Cl)=C(Nc3ccc(Cl)c(Cl)c3)C2=O)cc1 |  | 3.78 | 8.03% |  |  | 30.4% |  |
| Nc1ccccc1NC1=C(Cl)C(=O)N(c2ccc(S(N)(=O)=O)cc2)C1=O |  | 12.9 | 1.78% |  |  | 23% |  |
| NS(=O)(=O)c1ccc(N2C(=O)C(Cl)=C(Nc3cccc(F)c3)C2=O)cc1 | 81% | 55.4 | 0.89% | 82.6% | 79.8% | 49.3% | 8.3 |
